Results as given in ChEMBL document CHEMBL1772942, “Synthesis and in vitro cytotoxic evaluation of N-alkylbromo and N-alkylphthalimido-isatins” (Bioorg Med Chem Lett, 2011).

Key:
HCT-15 [1] = assay: Cytotoxicity against human HCT15 cells assessed as cell growth inhibition at 1 uM after 48 hrs by sulforhodamine B assay; type: functional; details: HCT-15, 48 h, read-out: GI
Procedure, shortened: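 NCI-sourced cells in RPMI-1640 (2 mM glutamine, 10% FCS, penicillin), >98% trypan-blue viable, seeded at 1 × 10^5 cells/ml and grown 24 h (37 °C, 5% CO2). DMSO stocks diluted in medium with gentamycin; 48 h exposure. TCA fixation 1 h at 4 °C, 0.4% SRB stain 30 min, dye dissolved in Tris pH 10.4, OD 540 nm. Blank-subtracted; inhibition relative to untreated growth (100%).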

HCT-15 [2] = assay: Cytotoxicity against human HCT15 cells assessed as cell growth inhibition at 100 uM after 48 hrs by sulforhodamine B assay; type: functional; details: HCT-15, 48 h, read-out: GI
Procedure, shortened: (§1)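 Cell lines from NCI, grown in RPMI-1640 (2 mM glutamine, pH 7.4, 10% fetal calf serum, penicillin) at 37 °C, 5% CO2, 90% RH, viability >98% by trypan blue. 1×10^5 cells/ml seeded, grown 24 h, then compound added at 10 or 100 µM (DMSO stocks diluted in medium with gentamycin) for 48 h. TCA fixation, SRB staining, OD 540 nm; % growth inhibition versus untreated growth, blank-subtracted.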

HCT-15 [3] = assay: Cytotoxicity against human HCT15 cells assessed as cell growth inhibition at 10 uM after 48 hrs by sulforhodamine B assay; type: functional; details: HCT-15, 48 h, read-out: GI; procedure, shortened: as §1
THP-1 [4] = assay: Cytotoxicity against human THP1 cells after 48 hrs by sulforhodamine B assay; type: functional, cell-based; details: THP-1, 48 h
Procedure, shortened: (§2)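 Sulforhodamine B assay on NCI-sourced cells in RPMI-1640/10% FCS, seeded at 1×10^5 cells/ml and left 24 h, then serial dilutions of 2×10^-2 M DMSO stocks in gentamycin medium added for 48 h (37 °C, 5% CO2). Cells fixed with cold TCA, SRB dye dissolved in Tris pH 10.4, OD read at 540 nm. IC50 is the concentration inhibiting 50% of cell viability.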

THP-1 [5] = assay: Cytotoxicity against human THP1 cells assessed as cell growth inhibition at 100 uM after 48 hrs by sulforhodamine B assay; type: functional; details: THP-1, 48 h, read-out: GI; procedure, shortened: as §1
HeLa = assay: Cytotoxicity against human HeLa cells after 48 hrs by sulforhodamine B assay; type: functional, cell-based
HEp-2 [6] = assay: Cytotoxicity against human Hep2 cells assessed as cell growth inhibition at 10 uM after 48 hrs by sulforhodamine B assay; type: functional; details: HEp-2, 48 h, read-out: GI; procedure, shortened: as §1
PC-3 = assay: Cytotoxicity against human PC3 cells after 48 hrs by sulforhodamine B assay; type: functional, cell-based; details: PC-3, 48 h
HCT-15 [7] = assay: Cytotoxicity against human HCT15 cells after 48 hrs by sulforhodamine B assay; type: functional, cell-based; details: HCT-15, 48 h; procedure, shortened: as §2
THP-1 [8] = assay: Cytotoxicity against human THP1 cells assessed as cell growth inhibition at 10 uM after 48 hrs by sulforhodamine B assay; type: functional; details: THP-1, 48 h, read-out: GI; procedure, shortened: as §1
A549 [9] = assay: Cytotoxicity against human A549 cells assessed as cell growth inhibition at 100 uM after 48 hrs by sulforhodamine B assay; type: functional; details: A549, 48 h, read-out: GI; procedure, shortened: as §1
COLO 205 = assay: Cytotoxicity against human COLO205 cells after 48 hrs by sulforhodamine B assay; type: functional, cell-based; details: COLO 205, 48 h
HEp-2 [10] = assay: Cytotoxicity against human Hep2 cells assessed as cell growth inhibition at 100 uM after 48 hrs by sulforhodamine B assay; type: functional; details: HEp-2, 48 h, read-out: GI; procedure, shortened: as §1
A549 [11] = assay: Cytotoxicity against human A549 cells assessed as cell growth inhibition at 10 uM after 48 hrs by sulforhodamine B assay; type: functional; details: A549, 48 h, read-out: GI; procedure, shortened: as §1
A549 [12] = assay: Cytotoxicity against human A549 cells after 48 hrs by sulforhodamine B assay; type: functional, cell-based; details: A549, 48 h; procedure, shortened: as §2
A549 [13] = assay: Cytotoxicity against human A549 cells assessed as cell growth inhibition at 1 uM after 48 hrs by sulforhodamine B assay; type: functional; details: A549, 48 h, read-out: GI
THP-1 [14] = assay: Cytotoxicity against human THP1 cells assessed as cell growth inhibition at 1 uM after 48 hrs by sulforhodamine B assay; type: functional; details: THP-1, 48 h, read-out: GI
HEp-2 [15] = assay: Cytotoxicity against human Hep2 cells assessed as cell growth inhibition at 1 uM after 48 hrs by sulforhodamine B assay; type: functional; details: HEp-2, 48 h, read-out: GI

With `O=c1[nH]cc(F)c(=O)[nH]1` [FLUOROURACIL] the inhibition of growth at 1 µM (HCT-15 [1]) was 31%.

For `O=C1C(=O)N(CCCCCCN2C(=O)c3ccccc3C2=O)c2ccccc21`, the inhibition of growth at 100 µM (HCT-15 [2]) was 91%, the inhibition of growth at 10 µM (HCT-15 [3]) was 49% and the IC50 (THP-1 [4]) was > 100 µM. For the same molecule, the inhibition of growth at 100 µM (THP-1 [5]) was 95%, the IC50 (HeLa) was 8.82 µM and the inhibition of growth at 10 µM (HEp-2 [6]) was 39%. The IC50 (PC-3) was 12.8 µM, the IC50 (HCT-15 [7]) was 9.73 µM and the inhibition of growth at 10 µM (THP-1 [8]) was 96%. For the same molecule, the inhibition of growth at 100 µM (A549 [9]) was 14%, the IC50 (COLO 205) was > 100 µM and the inhibition of growth at 100 µM (HEp-2 [10]) was 90%. The inhibition of growth at 10 µM (A549 [11]) was 0% and the IC50 (A549 [12]) was > 100 µM.

`O=C1C(=O)N(CCCCN2C(=O)c3ccccc3C2=O)c2ccccc21` was tested, and the inhibition of growth at 100 µM (HCT-15 [2]) was 89%, the inhibition of growth at 10 µM (HCT-15 [3]) was 4% and the inhibition of growth at 100 µM (THP-1 [5]) was 92%. It also gave an inhibition of growth at 10 µM (HEp-2 [6]) of 15%, an inhibition of growth at 10 µM (THP-1 [8]) of 44% and an inhibition of growth at 100 µM (A549 [9]) of 36%. The inhibition of growth at 100 µM (HEp-2 [10]) was 73% and the inhibition of growth at 10 µM (A549 [11]) was 0%.

Work on `O=C1C(=O)N(CCCCCBr)c2ccccc21` yielded an inhibition of growth at 100 µM (HCT-15 [2]) of 91%, an inhibition of growth at 10 µM (HCT-15 [3]) of 62% and an IC50 (THP-1 [4]) of 42.3 µM. It also gave an inhibition of growth at 100 µM (THP-1 [5]) of 91%, an IC50 (HeLa) of 5.49 µM and an inhibition of growth at 10 µM (HEp-2 [6]) of 40%. For the same molecule, the IC50 (PC-3) was 11.5 µM, the IC50 (HCT-15 [7]) was 8.46 µM and the inhibition of growth at 10 µM (THP-1 [8]) was 85%. For the same molecule, the inhibition of growth at 100 µM (A549 [9]) was 40%, the IC50 (COLO 205) was > 100 µM and the inhibition of growth at 100 µM (HEp-2 [10]) was 81%. For the same molecule, the inhibition of growth at 10 µM (A549 [11]) was 0% and the IC50 (A549 [12]) was > 100 µM.

In the case of `COc1cccc2c1C(=O)c1c(O)c3c(c(O)c1C2=O)C[C@@](O)(C(=O)CO)C[C@@H]3O[C@H]1C[C@H](N)[C@H](O)[C@H](C)O1` [DOXORUBICIN], the inhibition of growth at 1 µM (A549 [13]) is reported as 55% and the inhibition of growth at 1 µM (THP-1 [14]) is reported as 96%.

With `O=C1C(=O)N(CCCCCN2C(=O)c3ccccc3C2=O)c2ccccc21` the inhibition of growth at 100 µM (HCT-15 [2]) was 97%, the inhibition of growth at 10 µM (HCT-15 [3]) was 9% and the inhibition of growth at 100 µM (THP-1 [5]) was 93%. It also gave an inhibition of growth at 10 µM (HEp-2 [6]) of 10%, an inhibition of growth at 10 µM (THP-1 [8]) of 60% and an inhibition of growth at 100 µM (A549 [9]) of 36%. The inhibition of growth at 100 µM (HEp-2 [10]) was 85% and the inhibition of growth at 10 µM (A549 [11]) was 4%.

With `O=C1C(=O)N(CCN2C(=O)c3ccccc3C2=O)c2ccccc21` the inhibition of growth at 100 µM (HCT-15 [2]) was 86%, the inhibition of growth at 10 µM (HCT-15 [3]) was 3% and the inhibition of growth at 100 µM (THP-1 [5]) was 96%. For the same molecule, the inhibition of growth at 10 µM (HEp-2 [6]) was 10%, the inhibition of growth at 10 µM (THP-1 [8]) was 9% and the inhibition of growth at 100 µM (A549 [9]) was 43%. It also gave an inhibition of growth at 100 µM (HEp-2 [10]) of 68% and an inhibition of growth at 10 µM (A549 [11]) of 18%.

With `O=C1C(=O)N(CCBr)c2ccccc21` the inhibition of growth at 100 µM (HCT-15 [2]) was 89%, the inhibition of growth at 10 µM (HCT-15 [3]) was 4% and the inhibition of growth at 100 µM (THP-1 [5]) was 96%. For the same molecule, the inhibition of growth at 10 µM (HEp-2 [6]) was 14%, the inhibition of growth at 10 µM (THP-1 [8]) was 14% and the inhibition of growth at 100 µM (A549 [9]) was 44%. For the same molecule, the inhibition of growth at 100 µM (HEp-2 [10]) was 71% and the inhibition of growth at 10 µM (A549 [11]) was 38%.

In the case of `O=C1C(=O)N(CCCCCCBr)c2ccccc21`, the inhibition of growth at 100 µM (HCT-15 [2]) is reported as 95%, the inhibition of growth at 10 µM (HCT-15 [3]) is reported as 67% and the IC50 (THP-1 [4]) is reported as 26.5 µM. For the same molecule, the inhibition of growth at 100 µM (THP-1 [5]) was 93%, the IC50 (HeLa) was 12 µM and the inhibition of growth at 10 µM (HEp-2 [6]) was 48%. For the same molecule, the IC50 (PC-3) was 11.7 µM, the IC50 (HCT-15 [7]) was 12.4 µM and the inhibition of growth at 10 µM (THP-1 [8]) was 94%. The inhibition of growth at 100 µM (A549 [9]) was 53%, the IC50 (COLO 205) was > 100 µM and the inhibition of growth at 100 µM (HEp-2 [10]) was 86%. The inhibition of growth at 10 µM (A549 [11]) was 0% and the IC50 (A549 [12]) was > 100 µM.

`O=C1C(=O)N(CCCCBr)c2ccccc21` was tested, and the inhibition of growth at 100 µM (HCT-15 [2]) was 88%, the inhibition of growth at 10 µM (HCT-15 [3]) was 62% and the IC50 (THP-1 [4]) was 12.4 µM. It also gave an inhibition of growth at 100 µM (THP-1 [5]) of 90%, an IC50 (HeLa) of 4.57 µM and an inhibition of growth at 10 µM (HEp-2 [6]) of 33%. The IC50 (PC-3) was 10.9 µM, the IC50 (HCT-15 [7]) was 11.8 µM and the inhibition of growth at 10 µM (THP-1 [8]) was 90%. For the same molecule, the inhibition of growth at 100 µM (A549 [9]) was 49%, the IC50 (COLO 205) was 54.2 µM and the inhibition of growth at 100 µM (HEp-2 [10]) was 68%. For the same molecule, the inhibition of growth at 10 µM (A549 [11]) was 30% and the IC50 (A549 [12]) was > 100 µM.

For `CO[C@@]12[C@H](COC(N)=O)C3=C(C(=O)C(C)=C(N)C3=O)N1C[C@@H]1N[C@@H]12` [MITOMYCIN], the inhibition of growth at 1 µM (HEp-2 [15]) was 31%.

`O=C1C(=O)N(CCCN2C(=O)c3ccccc3C2=O)c2ccccc21` showed an inhibition of growth at 100 µM (HCT-15 [2]) of 58%, an inhibition of growth at 10 µM (HCT-15 [3]) of 1% and an inhibition of growth at 100 µM (THP-1 [5]) of 96%. It also gave an inhibition of growth at 10 µM (HEp-2 [6]) of 11%, an inhibition of growth at 10 µM (THP-1 [8]) of 8% and an inhibition of growth at 100 µM (A549 [9]) of 1%. For the same molecule, the inhibition of growth at 100 µM (HEp-2 [10]) was 30% and the inhibition of growth at 10 µM (A549 [11]) was 0%.

With `O=C1C(=O)N(CCCBr)c2ccccc21` the inhibition of growth at 100 µM (HCT-15 [2]) was 93%, the inhibition of growth at 10 µM (HCT-15 [3]) was 59% and the IC50 (THP-1 [4]) was > 100 µM. For the same molecule, the inhibition of growth at 100 µM (THP-1 [5]) was 95%, the IC50 (HeLa) was 7.77 µM and the inhibition of growth at 10 µM (HEp-2 [6]) was 36%. The IC50 (PC-3) was 15.3 µM, the IC50 (HCT-15 [7]) was 13.8 µM and the inhibition of growth at 10 µM (THP-1 [8]) was 80%. The inhibition of growth at 100 µM (A549 [9]) was 37%, the IC50 (COLO 205) was > 100 µM and the inhibition of growth at 100 µM (HEp-2 [10]) was 93%. The inhibition of growth at 10 µM (A549 [11]) was 0% and the IC50 (A549 [12]) was > 100 µM.
